The values that follow come from ChEMBL document CHEMBL2029237, “Melanin-concentrating hormone receptor 1 antagonists. Synthesis and structure-activity relationships of novel 3-(aminomethyl)quinolines” (J Med Chem, 2012).

Series [1] addresses T1, Melanin-concentrating hormone receptor 1 (Homo sapiens, UniProt Q99705). Briefly: Displacement of [125I]MCH from human MCHR1 expressed in CHO cells after 1 hr by scintillation counting. Format: cell-based. The essentials: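 CHO cell membranes stably expressing human or rat MCHR1 incubated 1 h at room temperature with [125I]MCH(4−19) and compound at various concentrations. Filtration through GF/C glass filters, bound radioactivity counted by scintillation. IC50 from one experiment in duplicate.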
A general note: Loss of bound radioactivity is the signal in a displacement assay; it reports binding, not function.

In series [2] the target is T2, 5-hydroxytryptamine receptor 2C (Homo sapiens, UniProt P28335).
T2 sequence (P28335 whole entry): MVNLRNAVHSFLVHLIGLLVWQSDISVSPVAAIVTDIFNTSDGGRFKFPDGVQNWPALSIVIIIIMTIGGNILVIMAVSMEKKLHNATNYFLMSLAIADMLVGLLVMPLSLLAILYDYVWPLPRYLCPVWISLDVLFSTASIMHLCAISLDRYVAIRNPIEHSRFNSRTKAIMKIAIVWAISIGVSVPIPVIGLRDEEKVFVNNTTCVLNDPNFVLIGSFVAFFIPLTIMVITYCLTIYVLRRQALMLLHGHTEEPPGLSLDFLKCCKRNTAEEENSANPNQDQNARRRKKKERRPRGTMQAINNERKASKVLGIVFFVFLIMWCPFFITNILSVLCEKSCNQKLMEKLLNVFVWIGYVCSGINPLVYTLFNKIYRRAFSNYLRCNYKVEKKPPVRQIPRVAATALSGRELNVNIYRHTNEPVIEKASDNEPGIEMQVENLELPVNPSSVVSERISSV
Briefly: Displacement of [3H]mesulergine from human 5HT2C receptor expressed in CHO cells after 1 hr by scintillation counting. The series is classed as cell-based. The essentials:
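Membranes from CHO cells stably expressing human 5-HT2c incubated 1 h at room temperature with [3H]mesulergine and compound at various concentrations. Terminated by GF/C filtration, filter radioactivity counted by scintillation. IC50 from one experiment in duplicate.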

The nature of series [3]: Solubility of the compound in JP2 solution at 10 mM. The series is classed as physicochemical. Put shortly:
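The 10 mM DMSO solution of compound was added to JP2 until opalescence appeared.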

For series [4], the target named is T1, Melanin-concentrating hormone receptor 1. Briefly: Antagonist activity at human MCHR1 expressed in CHO cells assessed as inhibition of MCH-induced [3H]arachidonic acid release […] by liquid scintillation counting. Format: functional, cell-based. Particulars: in the assay text read “45 mins” for “16 hrs”. The essentials:
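Human MCHR1-CHO cells seeded at 50 000/well, cultured 1 day, then loaded with [3H]arachidonic acid (0.2 μCi/well) for 16 h. Washed with DMEM containing 20 mM HEPES pH 7.4 and 0.2% BSA. Compound preincubated 30 min at 37 °C, MCH added, 45 min incubation, medium radioactivity by liquid scintillation.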

The subject of series [5] is Rattus norvegicus. Briefly: Antiobesity activity in high-fat diet fed Fischer 344 rat DIO model assessed as inhibition of food intake at 1 mg/kg, po after 6 hrs. The series is classed as functional. Particulars: Fischer 344, 6 h. The essentials: (§1)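 Male F344/Jcl rats, 52 weeks old, fed high-fat diet from 5 weeks of age, housed singly and acclimated to oral water dosing; grouped by overnight food intake and body weight. Single oral dose at 15:00 as 0.5% methylcellulose suspension, 2 mL/kg, six rats per group; vehicle controls. Cumulative food intake at 6 and 17 h; percent inhibition versus control, mean ± SD.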

Series [6] has as its system Rattus norvegicus. Briefly: Antiobesity activity in high-fat diet fed Fischer 344 rat DIO model assessed as inhibition of food intake at 1 mg/kg, po after 17 hrs. Particulars: Fischer 344, 17 h. Format: functional. Put shortly: as §1

≈ marks a conversion by molar mass, not a printed value.

T1 sequence (Q99705 whole entry): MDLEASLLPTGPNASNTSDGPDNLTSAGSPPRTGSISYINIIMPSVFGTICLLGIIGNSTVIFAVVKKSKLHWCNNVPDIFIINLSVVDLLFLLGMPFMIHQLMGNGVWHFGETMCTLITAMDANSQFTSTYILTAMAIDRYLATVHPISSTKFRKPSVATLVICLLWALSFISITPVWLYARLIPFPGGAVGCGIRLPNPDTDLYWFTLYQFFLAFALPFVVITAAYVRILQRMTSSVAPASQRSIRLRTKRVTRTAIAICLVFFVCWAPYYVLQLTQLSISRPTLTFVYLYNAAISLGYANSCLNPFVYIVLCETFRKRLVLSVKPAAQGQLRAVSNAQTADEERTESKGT

Take `O=C(Nc1ccc2cc(CN3CCCC3)cnc2c1)c1ccc(-c2ccc(F)cc2)nc1`: the IC50 (usually the concentration at which inhibition is half-maximal) in series [1] amounted to 25 nM; in series [2], 830 nM.

As to `O=C(Nc1ccc2c(c1)CCC(CN1CCCC1)=C2)c1ccc(-c2ccc(F)cc2)cc1`, in series [3], the solubility (as a rule, how much of the substance goes into solution per volume) was less than 0.03 µg/mL. For the same compound, the results for the IC50 in series [4] and in series [2] were 17 nM and 0.53 nM, respectively.

Take `COc1ccc(-c2ccc(C(=O)Nc3ccc4cc(CN5CCCC5)cnc4c3)cc2)cc1`: the IC50 in series [1] is 3.7 nM; in series [2], greater than 1000 nM.

In series [1], `O=C(Nc1ccc2cc(CN3CCCC3)cnc2c1)N1CCC(c2ccc(F)cc2)CC1` displayed an IC50 of 35 nM.

`O=C(Nc1ccc2cc(CN3CCCC3)cnc2c1)c1ccc(-c2ccccc2)nc1` registered an IC50 in series [1] of 73 nM.

`Cc1ccc(-c2ccc(C(=O)Nc3ccc4cc(CN5CCCC5)cnc4c3)cn2)cc1`: the results for the IC50 in series [1] and in series [2] were 18 nM and 570 nM, respectively.

For `O=C(Nc1cc2ncc(CN3CCCC3)cc2cc1F)c1ccc(-c2ccc(F)cc2)cc1`, the IC50 in series [4] is 8.4 nM; in series [1] it was 1.4 nM; in series [2] it was 280 nM.

Take `COc1ccc(-c2ccc(C(=O)Nc3ccc4cc(CN5CCCC5)cnc4c3)cn2)cc1`: in series [1], the IC50 turned out to be 26 nM.

Regarding `Cc1c(NC(=O)c2ccc(-c3ccc(Cl)cc3)cc2)ccc2cc(CN3CCCC3)cnc12`, the IC50 in series [4] was 7.6 nM; in series [1], 0.36 nM; in series [2], greater than 1000 nM.

As to `O=C(Nc1cc2ncc(CN3CCCC3)cc2cc1Cl)c1ccc(-c2ccc(F)cc2)cc1`, the IC50 in series [4] stood at 12 nM; in series [1], 1.4 nM; in series [2], 240 nM.

In the case of `Cc1ccc(-c2ccc(C(=O)Nc3ccc4cc(CN5CCCC5)cnc4c3C)cc2)cc1`, the figures for the IC50 in series [4], in series [1] and in series [2] were 11 nM, 1 nM and 540 nM, respectively.

As to `O=C(Nc1ccc2nc(CN3CCCC3)ccc2c1)c1ccc(-c2ccc(F)cc2)cc1`, the results for the IC50 in series [4], in series [1] and in series [2] were 40 nM, 2.7 nM and 36 nM, respectively.

The compound `O=C(Nc1ccc2cc(CN3CCCC3)cnc2c1)c1ccc(-c2ccc(F)cc2)cc1` came in with a solubility in series [3] of 1.5 µg/mL (≈ 3.53 µM). Further, the IC50 in series [4] worked out at 9.2 nM; in series [1], 2.8 nM; in series [2], 160 nM.

`CC(C)CC(N(C)C)C1(c2ccc(Cl)cc2)CCC1` (configuration not stated) [SIBUTRAMINE]: the inhibition in vivo (commonly the drop in the measured response relative to a control, in per cent) at 1 mg/kg in the series on Rattus norvegicus [5] was 34.6%; in the series with Rattus norvegicus [6], 25.8%.

`Cc1ccc(C2CCN(C(=O)Nc3ccc4cc(CN5CCCC5)cnc4c3)CC2)cc1`: in series [1], the IC50 came out at 23 nM.

As for `O=C(Nc1ccc2cc(CN3CCCC3)cnc2c1)c1ccc(-c2ccc(Cl)cc2)nc1`, the IC50 in series [4] is 14 nM; in series [1], 4.1 nM; in series [2], 930 nM.
